Assay results: article PMC3662472 (Basic research in cardiology, 2012)
Entries after “also recorded” stand apart in the source; their conditions may differ. Read-outs that look alike come from different tables or passages of the source. Ends that are not written are not given here.

Experiments:
[1] = system: porcine Cx43 gene gja1 / Cx43 expression; assay: Cx43 expression; type: cell-based; details: cultured pig ventricular cardiomyocytes
[2] = system: Cx43 hemichannels (cultured pig ventricular cardiomyocytes); type: cell-based; details: Vm +70 mV, siCx43 n = 9, siCx43scr n = 6, MOCK n = 3, ***P < 0.001 siCx43 versus MOCK and siCx43scr
[3] = molecular target: Cx43 hemichannels (HeLa-Cx43 cells) (Mus musculus, UniProt P23242); type: cell-based; details: for Qm at steady state (reduction to, % of value before peptide): n = 5; for Qm (% normalized to average before peptide addition), time course: repeated Vm steps to +70 mV, n = 3; for Qm versus control / HC-mediated unitary events: concentration not given; for Qm versus control: Vm +70 mV (30 s)
Chain of Cx43 hemichannels (HeLa-Cx43 cells) (P23242 whole entry): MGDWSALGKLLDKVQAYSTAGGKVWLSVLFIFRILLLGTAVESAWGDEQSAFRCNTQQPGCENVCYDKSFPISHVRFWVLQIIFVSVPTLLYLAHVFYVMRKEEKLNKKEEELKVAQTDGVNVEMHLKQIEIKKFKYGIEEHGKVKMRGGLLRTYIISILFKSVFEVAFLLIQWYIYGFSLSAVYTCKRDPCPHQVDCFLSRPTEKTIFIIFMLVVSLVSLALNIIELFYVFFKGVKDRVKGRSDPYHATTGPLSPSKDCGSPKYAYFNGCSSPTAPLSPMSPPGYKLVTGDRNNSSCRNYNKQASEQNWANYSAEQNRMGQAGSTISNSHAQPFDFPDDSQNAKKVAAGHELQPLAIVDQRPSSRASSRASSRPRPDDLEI
In short: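 HeLa cells stably express mouse Cx43 from a CMV vector and are kept in DMEM with 20 % FBS, 2 mM glutamine and 1 μg/mL puromycin. In whole-cell clamp (1–3 MΩ pipettes, pH 7.2, 50 nM Ca2+, 1 kHz filter), peptide is pre-incubated 30 min or added during recording. Qm is integrated unitary current over each step, normalized to pre-peptide or […] control. Mean ± SEM, ANOVA/Bonferroni or t test.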

[4] = system: Panx1 HCs; details: 20 μM; ref [6]; cited from earlier work
[5] = system: Cx43 hemichannels (pig ventricular cardiomyocytes); assay: Unitary hemichannel currents in isolated pig left ventricular cardiomyocytes; type: cell-based; details: Vm −70 to +80 mV
[6] = scrambled peptide, Vm +70 mV, HeLa-Cx43

5′-GAAAGAGGAGGAACUCAAA-dTdT-3′ [siCx43]
Cx43 expression, % of control (MOCK) ([1]; *P < 0.05 versus siCx43scr and MOCK): 50% | Cx43 expression knockdown ([1]; siRNA 24 h): ~ 50% | Cx43 HC unitary current activity (Qm) ([2]; listed as siRNA directed against Cx43): significantly inhibited

VCYDKSFPISHVR [Gap26, VCYDKSFPISHVR]
IC50 [3]: ~81 µM | Qm at steady state (reduction to, % of value before peptide) ([3]; 250 μM, Vm steps −30 to +70 mV, *P < 0.05 versus SGap26): ~ 35%

5′-AGAGAUACGAACAAGAGAG-3′ [siCx43^scr]
effect on Cx43 expression ([1]; scrambled siRNA): no effect | Cx43 HC unitary current activity (Qm) [2]: no effect

PSFDSRHCIVKYV [SGap26]
inhibition of Qm at 1 mM ([3]; 1 mM, Vm +70 mV, HeLa-Cx43): strong inhibition | inhibitory effect on Qm over concentration range ([3]; concentration range at which Gap26 displayed inhibition): did not exhibit inhibitory effects | Qm (% normalized to average before peptide addition), time course [3]: around 100% | Qm versus control ([3]; scrambled peptide, HeLa-Cx43): not different from control | HC-mediated unitary events [3, 6]: did not reveal any inhibition | Qm decay over time ([3]; time course, Vm steps to +70 mV, scrambled peptide): did not cause any Qm decay

CC1(C)[C@@H](OC(=O)CCC(=O)O)CC[C@]2(C)[C@H]3C(=O)C=C4[C@@H]5C[C@@](C)(C(=O)O)CC[C@]5(C)CC[C@@]4(C)[C@]3(C)CC[C@@H]12 [carbenoxolone]
block of Panx1 HCs [4]: known to block Panx1 HCs | unitary current activity ([3]; 100 μM, Vm = +70 mV, HeLa-Cx43): rapidly disappeared | unitary current events in cardiomyocytes ([5]; 20 μM): not influenced; also recorded: not affected | unitary current events in cardiomyocytes ([5]; 20 μM, listed as Carbenoxolone): no effect | unitary current events in cardiomyocytes ([5]; 100 μM): acted inhibitory; also recorded: clearly inhibited the currents

TFEPIRISITK [SGap27]
effect on Qm versus concentration ([3]; concentration dependence, Vm +70 mV, HeLa-Cx43): did not affect Qm unless it was applied at 1 mM concentration | Qm (% normalized to average before peptide addition), time course [3]: around 100% | Qm versus control ([3]; scrambled peptide, HeLa-Cx43): not different from control | HC-mediated unitary events [3, 6]: did not reveal any inhibition

SRPTEKTIFII [Gap27, SRPTEKTIFII]
IC50 [3]: ~161 µM | Qm at steady state (reduction to, % of value before peptide) ([3]; 300 μM, Vm steps to +70 mV, **P < 0.01 versus SGap27): ~ 15%
